According to PMC2606940 (The Journal of General Physiology, 2009):
Numbering of substitutions follows the chain as printed. Counter-ions that a name gives are not always drawn.

Key:
CLC-0 E166A mutant = molecular target: T1, CLC-0 E166A mutant (Torpedo marmorata, UniProt P21564, C212S/E166A); format: cell-based; details: for K1/2 (range in words): −140 mV (Fig. 10 C)
T1 sequence (P21564 1-805 E166A/C212S): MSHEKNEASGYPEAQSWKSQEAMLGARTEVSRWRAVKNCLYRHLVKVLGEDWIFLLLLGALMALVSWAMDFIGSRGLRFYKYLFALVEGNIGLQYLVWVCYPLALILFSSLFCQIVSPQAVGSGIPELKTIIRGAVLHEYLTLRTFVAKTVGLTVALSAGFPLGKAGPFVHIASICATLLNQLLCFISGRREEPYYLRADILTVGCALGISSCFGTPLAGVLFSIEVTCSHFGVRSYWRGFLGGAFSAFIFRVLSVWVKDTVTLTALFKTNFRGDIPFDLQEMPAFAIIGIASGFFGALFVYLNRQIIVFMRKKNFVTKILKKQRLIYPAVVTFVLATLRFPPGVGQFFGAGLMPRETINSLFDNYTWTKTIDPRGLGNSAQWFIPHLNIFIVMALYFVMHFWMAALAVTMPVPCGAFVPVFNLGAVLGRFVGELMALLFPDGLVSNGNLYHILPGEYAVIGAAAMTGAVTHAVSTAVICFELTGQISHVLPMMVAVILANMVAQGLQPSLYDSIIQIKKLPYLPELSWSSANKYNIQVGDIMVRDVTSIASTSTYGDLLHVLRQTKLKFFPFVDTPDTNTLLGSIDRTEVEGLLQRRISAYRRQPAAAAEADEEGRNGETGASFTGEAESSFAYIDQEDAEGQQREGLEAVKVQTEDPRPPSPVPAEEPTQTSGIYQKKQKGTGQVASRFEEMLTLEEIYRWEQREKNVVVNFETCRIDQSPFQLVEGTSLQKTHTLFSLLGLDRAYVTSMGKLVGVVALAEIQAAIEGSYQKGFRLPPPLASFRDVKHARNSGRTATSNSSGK
Outline: (§1)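 HEK293 cells expressed C212S-background CLC-0 mutants and were recorded 1–3 d post-transfection as inside-out patches in symmetrical 130 mM NaCl, 10 mM HEPES, pH 7.4. CPA, fatty acids or alkyl sulfates flowed continuously on the cytoplasmic side. C10–C12 compounds were diluted into bath solution from 10 mM DMSO stocks. Test steps ran from +80 to −160 mV after a +80 mV prepulse. Steady-state current was normalized to the mean of pre- and post-blocker controls, and a Langmuir K1/2 was taken at each voltage from ~4–6 patches.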

CLC-0 E166Q mutant = molecular target: T2, CLC-0 E166Q mutant (Torpedo marmorata, UniProt P21564, C212S/E166Q); format: cell-based; details: 5 μM SDS
T2 sequence (P21564 1-805 E166Q/C212S): T1 sequence (P21564 1-805 E166A/C212S) with A166Q
Outline: as §1

SMILES	K1/2 (range in words) (CLC-0 E166A mutant)	blocking affinity (in words) (CLC-0 E166A mutant)	also measured
CCCC(=O)O [butyrate]	mM range		
CS(=O)(=O)SCCS(=O)(=O)O [2-sulfonatoethyl MTS]		lower affinities than that observed with SDS	
CCCCCCCCCCCCOS(=O)(=O)O [SDS, dodecyl sulfate]		high affinity	effect on current (CLC-0 E166Q mutant): very limited effect; block of current (CLC-0 E166A mutant; 5 μM SDS, −160 mV): ~50%
CCC(=O)O [propionate]	mM range		
CCCCCCCCO [Octanol]		low affinity	voltage dependence of the block (CLC-0 E166A mutant): no voltage dependence
CCCCCCCCCC(=O)O [decanoate]	low μM range		
CS(=O)(=O)SCCCCCS(=O)(=O)O [5-sulfonatopentyl MTS]		lower affinities than that observed with SDS	
CCCCCCCCCCCC(=O)O [dodecanoate]	low μM range		
